Structures can show the parent of a compound that is named as a salt. Calls of active or inactive are those of the source. No cut-off for these calls is given here.
Key:
Nucleic Acid [1] = test: Binding affinity to human c-KIT1 (5'-FAM-GGGAGGGCGCTGGGAGGAGGG-TAMRA-3') DNA assessed as concentration required to cause half maximal change in melting temperature by FRET-melting assay (reference value: 54.4 degC); type: nucleic-acid assay
In short: (§1)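 Dual FAM/TAMRA-labelled oligonucleotides diluted in 60 mM potassium cacodylate, pH 7.4, annealed at 400 nM (94 °C for 10 min, cooled to room temperature at 0.1 °C/min), then mixed 1:1 with ligand solution to 200 nM DNA final. Melting read with excitation at 483 nm and emission at 533 nm, in triplicate. ΔTm taken across a range of ligand concentrations, with the ligand level giving half-maximal ΔTm also derived.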

Nucleic Acid [2] = test: Binding affinity to human c-KIT1 (5'-FAM-GGGAGGGCGCTGGGAGGAGGG-TAMRA-3') DNA assessed as change in melting temperature at 1 uM by FRET-melting assay (reference value: 54.4 degC); type: nucleic-acid assay; in short: as §1
Nucleic Acid [3] = test: Binding affinity to human c-KIT2 (5'-FAM-GGGCGGGCGCGAGGGAGGGG-TAMRA-3') DNA assessed as change in melting temperature at 1 uM by FRET-melting assay (reference value: 72.7 degC); type: nucleic-acid assay; in short: as §1
Nucleic Acid [4] = test: Binding affinity to human c-KIT2 (5'-FAM-GGGCGGGCGCGAGGGAGGGG-TAMRA-3') DNA assessed as concentration required to cause half maximal change in melting temperature by FRET-melting assay (reference value: 72.7 degC); type: nucleic-acid assay; in short: as §1
Nucleic Acid [5] = test: Binding affinity to human telomeric (5'-FAM-GGGTTAGGGTTAGGGTTAGGG-TAMRA-3') DNA assessed as change in melting temperature at 1 uM by FRET-melting assay (reference value: 59.4 degC); type: nucleic-acid assay; in short: as §1
Nucleic Acid [6] = test: Binding affinity to human telomeric (5'-FAM-GGGTTAGGGTTAGGGTTAGGG-TAMRA-3') DNA assessed as concentration required to cause half maximal change in melting temperature by FRET-melting assay (reference value: 59.4 degC); type: nucleic-acid assay; in short: as §1
cells = type: functional, cell-based; conditions: Homo sapiens, GIST882, 96 h
HT-29 = test: cells; type: functional, cell-based; conditions: Homo sapiens, HT-29, 96 h
Nucleic Acid [7] = test: Binding affinity to double stranded-DNA (50-FAM-TAT AGC TAT A-HEG-TAT AGC TAT A-TAMRA-30) assessed as concentration required to cause half maximal change in melting temperature by FRET-melting assay (reference value: 62.7 degC); type: nucleic-acid assay; in short: as §1
Nucleic Acid [8] = test: Binding affinity to double stranded-DNA (50-FAM-TAT AGC TAT A-HEG-TAT AGC TAT A-TAMRA-30) assessed as change in melting temperature at 1 uM by FRET-melting assay (reference value: 62.7 degC); type: nucleic-acid assay; in short: as §1
[9] = Toxicity in human GIST882 cells expressing c-Kit at 20 uM after 24 hrs; type: cell-based; conditions: gist882, 24 h
[10] = target: Mast/stem cell growth factor receptor Kit (Homo sapiens) (UniProt P10721); test: Inhibition of c-Kit mRNA expression in human GIST882 cells after 24 hrs by […] RT-PCR analysis; type: functional, cell-based
Chain of Mast/stem cell growth factor receptor Kit (Homo sapiens) (P10721 whole entry): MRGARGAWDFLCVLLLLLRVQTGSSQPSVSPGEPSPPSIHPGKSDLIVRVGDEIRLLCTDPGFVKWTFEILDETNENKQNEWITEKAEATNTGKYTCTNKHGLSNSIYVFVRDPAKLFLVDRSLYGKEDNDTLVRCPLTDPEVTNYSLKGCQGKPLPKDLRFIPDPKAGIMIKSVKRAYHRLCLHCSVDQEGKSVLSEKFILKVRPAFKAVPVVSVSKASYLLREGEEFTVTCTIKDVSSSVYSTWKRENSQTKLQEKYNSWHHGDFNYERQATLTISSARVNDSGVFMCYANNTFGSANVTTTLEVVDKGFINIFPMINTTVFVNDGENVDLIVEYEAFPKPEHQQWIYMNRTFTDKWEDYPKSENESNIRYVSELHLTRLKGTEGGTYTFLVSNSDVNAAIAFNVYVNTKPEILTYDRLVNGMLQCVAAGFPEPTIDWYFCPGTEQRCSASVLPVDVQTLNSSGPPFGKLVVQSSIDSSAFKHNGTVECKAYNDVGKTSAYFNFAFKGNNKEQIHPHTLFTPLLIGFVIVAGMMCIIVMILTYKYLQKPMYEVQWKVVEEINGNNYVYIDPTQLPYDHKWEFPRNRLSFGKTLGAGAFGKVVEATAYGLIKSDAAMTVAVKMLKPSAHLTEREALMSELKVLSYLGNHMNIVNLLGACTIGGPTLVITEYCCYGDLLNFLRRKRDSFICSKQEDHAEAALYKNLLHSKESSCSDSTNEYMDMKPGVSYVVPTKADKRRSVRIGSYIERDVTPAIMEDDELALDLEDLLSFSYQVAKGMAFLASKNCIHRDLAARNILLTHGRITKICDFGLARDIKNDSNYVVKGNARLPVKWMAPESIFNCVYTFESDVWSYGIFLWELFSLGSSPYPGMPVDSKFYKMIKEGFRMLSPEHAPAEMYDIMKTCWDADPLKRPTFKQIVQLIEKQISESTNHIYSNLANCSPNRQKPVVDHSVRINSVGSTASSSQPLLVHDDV
In short: (§2)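 GIST882 cells grown in RPMI 1640 with 10% FBS. 1 × 10^6 cells seeded in T25 flasks and treated 24 h with 0.8, 4 or 20 μM ligand, or DMSO control. Total RNA extracted; cDNA made from 1 μg RNA with oligo dT (55 °C, 1 h). qPCR annealing at 64 °C, single amplicon checked by melt curve. KIT mRNA normalised to β-actin or YWHAZ and given as % of control. Two independent experiments, each in triplicate.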

[11] = target: Mast/stem cell growth factor receptor Kit (Homo sapiens) (UniProt P10721); test: Inhibition of c-Kit mRNA expression in human GIST882 cells at 4 uM after 24 hrs by […] RT-PCR analysis relative to control; type: functional, cell-based; in short: as §2
[12] = target: Mast/stem cell growth factor receptor Kit (Homo sapiens) (UniProt P10721); test: Inhibition of c-Kit protein expression in human GIST882 cells after 24 hrs by immunoblotting; type: functional, cell-based
In short: (§3)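 GIST882 cells (1 × 10^6 per T25 flask) treated 24 h with 0.8, 4 or 20 μM ligand, or DMSO control. Lysed in RIPA buffer with protease and phosphatase inhibitors; 10–20 μg protein run on 8–16% SDS-PAGE, transferred to nitrocellulose and probed with anti-KIT. β-actin used as loading control; enhanced-luminescence detection.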

[13] = target: Mast/stem cell growth factor receptor Kit (Homo sapiens) (UniProt P10721); test: Inhibition of c-Kit mRNA expression in human GIST882 cells at 20 uM after 24 hrs by […] RT-PCR analysis relative to control; type: functional, cell-based; in short: as §2
[14] = target: Mast/stem cell growth factor receptor Kit (Homo sapiens) (UniProt P10721); test: Inhibition of c-Kit protein expression in human GIST882 cells at 20 uM after 24 hrs by immunoblotting; type: functional, cell-based; in short: as §3

| Structure (SMILES) | Activity (Nucleic Acid [1]) [µM] | deltaTm (Nucleic Acid [2]) [K] | deltaTm (Nucleic Acid [3]) [K] | Activity (Nucleic Acid [4]) [µM] | deltaTm (Nucleic Acid [5]) [K] | Activity (Nucleic Acid [6]) [µM] | IC50 (cells) [µM] | IC50 (HT-29) [µM] | Activity (Nucleic Acid [7]) [µM] | deltaTm (Nucleic Acid [8]) [K] | Activity [9] | inhibition [10] | inhibition [11] [%] | inhibition [12] | inhibition [13] [%] | inhibition [14] |
| --- | --- | --- | --- | --- | --- | --- | --- | --- | --- | --- | --- | --- | --- | --- | --- | --- |
| O=C1c2ccccc2-c2c1c1ccccc1c(=O)n2CCCN1CCCC1 | 0.93 | 23.7 | 14.4 | 0.72 | 14.4 | 1.63 | 5 | 0.4 | 9 | 4 | – | – | – | – | – | – |
| O=C1c2ccccc2-c2c1c1ccccc1c(=O)n2CCCn1ccnc1 | > 10 | 11.7 | 13.2 | 0.62 | 6.3 | > 10 | 23 | 2.2 | > 10 | 0 | – | – | – | – | – | – |
| CN1CCN(CCCn2c3c(c4ccccc4c2=O)C(=O)c2ccccc2-3)CC1 | 0.59 | 25.9 | 12.2 | 0.84 | 17.6 | 0.98 | 13.9 | 0.7 | > 10 | 1.7 | – | – | – | – | – | – |
| O=C1c2ccccc2-c2c1c1ccccc1c(=O)n2CCCN1CCOCC1 | 8.9 | 8.7 | 3.9 | 4.4 | 4.8 | > 10 | > 50 | > 50 | > 10 | 0.6 | – | – | – | – | – | – |
| CN(C)CCCn1c2c(c3ccccc3c1=O)C(=O)c1ccccc1-2.Cl | 0.95 | 20.1 | 13 | 0.69 | 13 | 1.6 | 4.1 | 0.3 | > 10 | 3.9 | Toxic | Dose-dependent effect | 67 | Dose-dependent effect | 89 | Active |
| Cc1ccc(NC(=O)c2ccc(CN3CCN(C)CC3)cc2)cc1Nc1nccc(-c2cccnc2)n1 [IMATINIB MESYLATE] | – | – | – | – | – | – | 1.7 | – | – | – | – | – | – | – | – | – |
